# Measurements as given in ChEMBL document CHEMBL5715938, “The protein kinase Cbeta-selective inhibitor, Enzastaurin (LY317615.HCl), suppresses signaling through the AKT pathway, induces apoptosis, and suppresses growth of human colon cancer and glioblastoma xenografts” (Cancer Res, 2005).
# Active and inactive are the calls of the source. The rule behind the calls is not given here.
# How the values were obtained:
# [1] = target: Protein kinase C theta type (Homo sapiens) (UniProt Q04759); test: Inhibition of PKCteta (unknown origin) at 1 micromol/L relative to control; conditions: dose 1.0 µmol/L
# Sequence of Protein kinase C theta type (Homo sapiens) (Q04759 whole entry, looked up): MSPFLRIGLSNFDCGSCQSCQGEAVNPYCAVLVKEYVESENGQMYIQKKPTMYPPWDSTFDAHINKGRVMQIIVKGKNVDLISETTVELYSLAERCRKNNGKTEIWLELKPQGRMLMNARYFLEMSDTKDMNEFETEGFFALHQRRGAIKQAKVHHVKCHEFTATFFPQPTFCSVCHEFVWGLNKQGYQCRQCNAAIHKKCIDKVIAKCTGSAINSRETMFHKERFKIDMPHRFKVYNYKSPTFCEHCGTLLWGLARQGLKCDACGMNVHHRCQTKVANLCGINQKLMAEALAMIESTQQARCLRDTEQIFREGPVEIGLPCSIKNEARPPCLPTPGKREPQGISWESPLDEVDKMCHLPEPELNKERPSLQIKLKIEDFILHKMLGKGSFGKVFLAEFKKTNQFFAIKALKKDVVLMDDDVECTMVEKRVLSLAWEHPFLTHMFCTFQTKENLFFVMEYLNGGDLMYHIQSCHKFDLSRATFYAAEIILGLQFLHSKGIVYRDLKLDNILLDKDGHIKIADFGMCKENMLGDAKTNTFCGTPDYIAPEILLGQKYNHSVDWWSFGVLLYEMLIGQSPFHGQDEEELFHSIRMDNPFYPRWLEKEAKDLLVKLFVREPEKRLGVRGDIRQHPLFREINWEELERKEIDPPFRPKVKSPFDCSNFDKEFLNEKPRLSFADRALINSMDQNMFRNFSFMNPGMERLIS
# In short: (§1)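 Commercial kinase profiler panel run to the provider's protocol, with the compound tested at 1 µmol/L. Activity is expressed as percent of kinase activity without compound.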
# [2] = target: Mitogen-activated protein kinase 11 (Homo sapiens) (UniProt Q15759); test: Inhibition of SAPK2b (unknown origin) at 1 micromol/L relative to control; conditions: dose 1.0 µmol/L; in short: as §1
# Sequence of Mitogen-activated protein kinase 11 (Homo sapiens) (Q15759 whole entry, the tested form may be a part): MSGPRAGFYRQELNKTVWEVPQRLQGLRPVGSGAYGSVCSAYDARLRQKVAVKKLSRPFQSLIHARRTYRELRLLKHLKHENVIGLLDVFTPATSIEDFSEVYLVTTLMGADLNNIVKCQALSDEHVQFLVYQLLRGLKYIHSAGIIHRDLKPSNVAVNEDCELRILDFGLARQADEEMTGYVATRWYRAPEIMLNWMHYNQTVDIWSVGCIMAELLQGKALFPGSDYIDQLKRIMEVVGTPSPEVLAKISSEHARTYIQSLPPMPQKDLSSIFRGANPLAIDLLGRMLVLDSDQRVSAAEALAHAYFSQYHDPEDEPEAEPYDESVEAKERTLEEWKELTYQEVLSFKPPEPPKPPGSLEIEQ
# U-87 MG [3] = test: Induction of apoptosis in human U-87 MG cells assessed as increase in oligonucleosomal fragmentation at 1 to 4 micromol/L incubated for 48 hrs by ELISA method; type: functional, cell-based; conditions: U-87MG ATCC, dose 1-4 µmol/L
# In short: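 Oligonucleosomal fragmentation by Cell Death Detection ELISA-plus; 5,000 cells/well in 1% FBS medium, treated 48 h (range studied 0.1–10 μmol/L); absorbance normalized to control-treated cells to give nucleosomal enrichment factor.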
# DU-145 = test: Antiproliferative activity against human DU-145 cells assessed as reduction in cell growth upto 10 uM measured after 6 days by propidium iodide staining based analysis; type: functional; conditions: time 6.0 day
# In short: (§2)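 ATCC-sourced lines grown without antibiotics; 1,000 cells/well in 1% FBS medium, refed ±drug on days 1 and 4 over a 6-day course. On day 7, propidium iodide (10 μg/mL in D-PBS) read after 30 min for nonviable cells, plate frozen at -80°C 2 h, thawed and reread; proliferative index = postfreeze minus prefreeze signal.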
# HCT-116 [4] = test: Antitumor activity against human HCT-116 cells xenografted in athymic nude mouse assessed as reduction in GSK3beta phosphorylation at serine 9 residue at 75 mg/kg, po administered twice daily measured after 30 mins by ELISA method relative to control; type: functional; set-up: scale not given: the % may be the effect or the level left; conditions: 0.5 h
# In short: (§3)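 HCT116-bearing nude mice, 75 mg/kg by gavage; tumors and PBMCs harvested 0.5, 2, 4, 8 h post-dose, n = 5 per time point. PBMCs from five mice pooled via CPT tube. Lysates assayed by pGSK3β Ser9 immunometric ELISA (tumor 400–600 μg, PBMC 50–100 μg protein/well); percent of vehicle control, Dunnett/ANOVA.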
# HCT-116 [5] = test: Antitumor activity against human HCT-116 cells xenografted in athymic nude mouse assessed as reduction in tumor growth at 75 mg/kg, po administered twice daily measured after 21 days; type: functional, organism-based; conditions: time 21.0 day
# In short: (§4)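 Female athymic nude mice, 6–8 weeks, 5 million cells s.c. flank in 1:1 serum-free medium/matrigel; at group mean 100 mm³, 75 mg/kg by gavage twice daily in 10% acacia for 21 days, n = 9/group, vehicle controls; caliper volume A²×B×0.536; two-way repeated measures analysis.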
# HCT-116 [6] = test: Antiproliferative activity against human HCT-116 cells assessed as reduction in cell growth upto 10 uM measured after 6 days by propidium iodide staining based analysis; type: functional; conditions: time 6.0 day; in short: as §2
# [7] = target: Serine/threonine-protein kinase AKT (Homo sapiens) (UniProt P31751+Q9Y243+P31749); test: Inhibition of AKT phosphorylation at Thr308 residue in human HCT-116 cells at 1 micromol/L upto 4 hrs by Western blotting analysis; type: cell-based; conditions: dose 1.0 µmol/L
# Sequence of Serine/threonine-protein kinase AKT (Homo sapiens) (P31749 whole entry, looked up): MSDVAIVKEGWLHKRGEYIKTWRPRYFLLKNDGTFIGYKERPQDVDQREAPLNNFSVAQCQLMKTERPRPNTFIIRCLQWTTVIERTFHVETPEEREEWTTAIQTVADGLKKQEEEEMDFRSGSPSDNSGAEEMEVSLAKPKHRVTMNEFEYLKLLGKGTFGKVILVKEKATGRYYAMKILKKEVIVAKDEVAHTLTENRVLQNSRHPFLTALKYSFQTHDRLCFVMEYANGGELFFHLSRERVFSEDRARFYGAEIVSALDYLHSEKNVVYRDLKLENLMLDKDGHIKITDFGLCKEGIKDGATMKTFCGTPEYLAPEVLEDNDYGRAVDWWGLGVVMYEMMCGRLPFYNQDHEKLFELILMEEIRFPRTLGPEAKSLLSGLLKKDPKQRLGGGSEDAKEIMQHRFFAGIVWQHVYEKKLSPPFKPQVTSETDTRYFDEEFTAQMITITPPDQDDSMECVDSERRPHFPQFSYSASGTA
# Sequence of Serine/threonine-protein kinase AKT (Homo sapiens) (P31751 whole entry, looked up): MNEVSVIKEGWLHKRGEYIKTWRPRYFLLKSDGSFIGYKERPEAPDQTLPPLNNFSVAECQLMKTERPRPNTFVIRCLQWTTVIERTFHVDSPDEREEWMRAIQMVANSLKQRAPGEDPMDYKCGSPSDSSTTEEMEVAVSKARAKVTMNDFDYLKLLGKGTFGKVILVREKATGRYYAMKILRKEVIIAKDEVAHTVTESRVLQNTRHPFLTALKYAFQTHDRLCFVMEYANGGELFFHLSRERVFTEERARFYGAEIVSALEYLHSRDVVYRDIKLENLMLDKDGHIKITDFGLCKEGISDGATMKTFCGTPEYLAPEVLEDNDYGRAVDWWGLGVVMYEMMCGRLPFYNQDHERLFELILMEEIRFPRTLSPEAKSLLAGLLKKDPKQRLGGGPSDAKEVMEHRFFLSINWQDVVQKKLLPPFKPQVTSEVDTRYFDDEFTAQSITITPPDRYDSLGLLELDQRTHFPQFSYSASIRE
# Sequence of Serine/threonine-protein kinase AKT (Homo sapiens) (Q9Y243 whole entry, looked up): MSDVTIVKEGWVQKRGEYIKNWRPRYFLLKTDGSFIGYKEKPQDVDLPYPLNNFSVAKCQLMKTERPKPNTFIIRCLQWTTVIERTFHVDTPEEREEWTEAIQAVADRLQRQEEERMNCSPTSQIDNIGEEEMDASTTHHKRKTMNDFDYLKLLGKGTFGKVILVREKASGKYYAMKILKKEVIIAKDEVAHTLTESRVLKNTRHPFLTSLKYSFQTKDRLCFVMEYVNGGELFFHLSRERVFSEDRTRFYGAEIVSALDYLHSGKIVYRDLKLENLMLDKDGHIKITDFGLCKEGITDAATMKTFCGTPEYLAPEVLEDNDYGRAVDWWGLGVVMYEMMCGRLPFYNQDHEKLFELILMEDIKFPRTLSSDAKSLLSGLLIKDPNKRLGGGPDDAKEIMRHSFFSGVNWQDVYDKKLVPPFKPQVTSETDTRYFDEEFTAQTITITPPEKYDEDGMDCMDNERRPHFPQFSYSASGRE
# In short: (§5)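 Cultured tumor cells treated with 1 μmol/L drug; lysates in cell extraction buffer with protease inhibitors, western blotted with phospho-specific antibodies (pGSK3β Ser9, pAKT Thr308, phospho-ERK) alongside total GSK3β/AKT.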
# U-87 MG [8] = test: Inhibition of ERK in human U-87 MG cells at 1 micromol/L measured upto 4 hrs by Western blotting analysis; type: cell-based; conditions: dose 1.0 µmol/L; in short: as §5
# A498 = test: Antiproliferative activity against human A498 cells assessed as reduction in cell growth upto 10 uM measured after 6 days by propidium iodide staining based analysis; type: functional; conditions: time 6.0 day; in short: as §2
# [9] = Plasma concentration in athymic nude mouse xenografted with human HCT-116 cells at 75 mg/kg, po administered twice daily measured after 2 hrs by LC-MS analysis; type: ADME, organism-based
# In short: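 Female athymic nude mice, 6–8 weeks old, received 5 million HCT116 cells s.c. in the flank in 1:1 serum-free medium and matrigel (n = 9 per group). Dosing began at a group mean tumor volume of 100 mm³: 75 mg/kg twice daily by gavage, suspended in 10% acacia in water. Plasma was taken on days 1 and 21 at 0.5–12 h post-dose and measured by LC-MS/MS.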
# HCT-116 [10] = test: Antitumor activity against human HCT-116 cells xenografted in athymic nude mouse assessed as reduction in GSK3beta phosphorylation at serine 9 residue at 75 mg/kg, po administered twice daily measured after 2 hrs by ELISA method relative to control; type: functional; set-up: scale not given: the % may be the effect or the level left; in short: as §3
# [11] = target: Mitogen-activated protein kinase 12 (Homo sapiens) (UniProt P53778); test: Inhibition of SAPK3 (unknown origin) at 1 micromol/L relative to control; conditions: dose 1.0 µmol/L; in short: as §1
# Sequence of Mitogen-activated protein kinase 12 (Homo sapiens) (P53778 whole entry): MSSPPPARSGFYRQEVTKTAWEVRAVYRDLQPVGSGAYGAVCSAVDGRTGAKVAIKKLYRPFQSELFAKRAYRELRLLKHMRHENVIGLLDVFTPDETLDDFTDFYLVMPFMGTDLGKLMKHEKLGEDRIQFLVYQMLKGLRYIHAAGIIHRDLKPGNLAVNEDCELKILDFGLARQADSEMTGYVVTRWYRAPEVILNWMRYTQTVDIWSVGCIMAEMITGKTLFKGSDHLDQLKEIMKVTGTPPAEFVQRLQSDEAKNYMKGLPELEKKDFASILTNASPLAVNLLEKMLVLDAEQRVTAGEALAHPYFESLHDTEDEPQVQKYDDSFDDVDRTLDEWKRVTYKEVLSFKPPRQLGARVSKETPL
# OVCAR-5 = test: Antiproliferative activity against human OVCAR-5 cells assessed as reduction in cell growth upto 10 uM measured after 6 days by propidium iodide staining based analysis; type: functional; conditions: time 6.0 day; in short: as §2
# Homo sapiens = organism: Homo sapiens; test: Inhibition of p70S6K (unknown origin) at 1 micromol/L relative to control; conditions: dose 1.0 µmol/L; in short: as §1
# NCI-H322M = test: Antiproliferative activity against human NCI-H322M cells assessed as reduction in cell growth upto 10 uM measured after 6 days by propidium iodide staining based analysis; type: functional; conditions: time 6.0 day; in short: as §2
# U-87 MG [12] = test: Antitumor activity against human U-87 MG cells xenografted in athymic nude mouse assessed as reduction in tumor growth at 75 mg/kg, po administered twice daily measured after 21 days; type: functional, organism-based; conditions: U-87MG ATCC, time 21.0 day; in short: as §4
# HCT-116 [13] = test: Inhibition of ribosomal protein S6 phosphorylation at serine 240/244 residue in human HCT-116 cells at 1 micromol/L upto 4 hrs by Western blotting analysis; type: cell-based; conditions: dose 1.0 µmol/L
# In short: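 HCT116 cells from ATCC were grown in FBS-containing medium without antibiotics. They were lysed in cell extraction buffer with protease inhibitor cocktails, and protein was measured by DC assay. Western blotting used phospho-S6 Ser240/244 and total S6 ribosomal protein antibodies.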
# [14] = target: Protein kinase C epsilon type (Homo sapiens) (UniProt Q02156); test: Inhibition of PKCepsilon (unknown origin) at 1 micromol/L relative to control; conditions: dose 1.0 µmol/L; in short: as §1
# Sequence of Protein kinase C epsilon type (Homo sapiens) (Q02156 whole entry): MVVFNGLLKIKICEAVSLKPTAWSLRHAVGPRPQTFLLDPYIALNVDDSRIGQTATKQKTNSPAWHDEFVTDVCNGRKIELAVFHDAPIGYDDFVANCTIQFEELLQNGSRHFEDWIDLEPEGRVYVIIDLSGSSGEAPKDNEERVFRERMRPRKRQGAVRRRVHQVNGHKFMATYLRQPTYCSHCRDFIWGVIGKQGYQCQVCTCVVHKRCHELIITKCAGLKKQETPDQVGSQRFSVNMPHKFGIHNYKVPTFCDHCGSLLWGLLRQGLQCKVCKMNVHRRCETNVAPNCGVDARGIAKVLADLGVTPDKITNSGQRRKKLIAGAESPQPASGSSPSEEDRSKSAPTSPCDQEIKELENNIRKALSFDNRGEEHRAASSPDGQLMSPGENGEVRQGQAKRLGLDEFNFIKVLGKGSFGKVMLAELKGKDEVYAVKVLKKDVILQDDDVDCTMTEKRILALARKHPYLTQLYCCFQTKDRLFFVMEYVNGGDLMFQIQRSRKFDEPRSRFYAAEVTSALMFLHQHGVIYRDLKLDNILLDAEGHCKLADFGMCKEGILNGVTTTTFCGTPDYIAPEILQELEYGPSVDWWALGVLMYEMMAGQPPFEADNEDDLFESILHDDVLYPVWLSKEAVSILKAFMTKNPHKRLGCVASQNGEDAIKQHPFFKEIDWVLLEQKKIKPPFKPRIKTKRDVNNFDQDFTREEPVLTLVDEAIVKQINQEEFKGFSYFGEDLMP
# [15] = target: Protein kinase C zeta type (Homo sapiens) (UniProt Q05513); test: Inhibition of PKCzeta (unknown origin) at 1 micromol/L relative to control; conditions: dose 1.0 µmol/L; in short: as §1
# Sequence of Protein kinase C zeta type (Homo sapiens) (Q05513 whole entry): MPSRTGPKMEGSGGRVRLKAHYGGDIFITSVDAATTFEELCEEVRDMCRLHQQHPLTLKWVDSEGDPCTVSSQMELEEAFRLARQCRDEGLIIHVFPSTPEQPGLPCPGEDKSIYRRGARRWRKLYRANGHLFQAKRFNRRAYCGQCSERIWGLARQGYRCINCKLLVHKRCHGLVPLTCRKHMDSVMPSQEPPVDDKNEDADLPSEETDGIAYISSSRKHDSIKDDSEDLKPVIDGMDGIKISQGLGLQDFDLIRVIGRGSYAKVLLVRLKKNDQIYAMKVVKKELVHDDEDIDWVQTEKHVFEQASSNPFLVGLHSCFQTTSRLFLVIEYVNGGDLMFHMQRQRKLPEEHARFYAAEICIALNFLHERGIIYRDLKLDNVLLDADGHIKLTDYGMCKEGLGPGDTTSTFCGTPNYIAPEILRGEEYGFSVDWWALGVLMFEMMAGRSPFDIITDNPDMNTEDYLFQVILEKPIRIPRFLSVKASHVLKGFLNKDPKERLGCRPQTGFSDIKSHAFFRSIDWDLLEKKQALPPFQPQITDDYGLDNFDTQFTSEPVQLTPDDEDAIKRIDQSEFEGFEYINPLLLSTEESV
# [16] = target: Mitogen-activated protein kinase 1 (Homo sapiens) (UniProt P28482); test: Inhibition of MAPK1 (unknown origin) at 1 micromol/L relative to control; conditions: dose 1.0 µmol/L
# Sequence of Mitogen-activated protein kinase 1 (Homo sapiens) (P28482 whole entry): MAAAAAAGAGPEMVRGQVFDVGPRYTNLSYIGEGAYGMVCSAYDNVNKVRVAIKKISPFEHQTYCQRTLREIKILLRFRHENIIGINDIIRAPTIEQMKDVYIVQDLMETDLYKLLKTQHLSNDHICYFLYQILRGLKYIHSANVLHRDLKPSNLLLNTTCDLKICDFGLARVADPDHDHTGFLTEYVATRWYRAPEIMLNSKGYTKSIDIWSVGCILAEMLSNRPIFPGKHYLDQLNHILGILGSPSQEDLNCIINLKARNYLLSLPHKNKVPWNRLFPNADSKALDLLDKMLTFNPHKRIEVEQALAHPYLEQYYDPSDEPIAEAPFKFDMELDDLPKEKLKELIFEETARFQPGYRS
# In short: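 Upstate Kinase Profiler panel at 1 μmol/L drug, run per provider; data expressed as percent of kinase activity without drug.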
# SK-OV-3 = test: Antiproliferative activity against human SK-OV-3 cells assessed as reduction in cell growth upto 10 uM measured after 6 days by propidium iodide staining based analysis; type: functional; conditions: time 6.0 day; in short: as §2
# HCT-116 [17] = test: Induction of apoptosis in human HCT-116 cells assessed as increase in apoptotic cells in sub-G0-G1 fraction at 0.3 to 4 micromol/L incubated for 72 hrs by TUNEL staining based analysis; type: functional, cell-based; conditions: dose 0.3-4 µmol/L
# [18] = target: Glycogen synthase kinase-3 beta (Homo sapiens) (UniProt P49841); conditions: U-87 MG, dose 1.0 µmol/L, time <= 4.0 hrs
# Sequence of Glycogen synthase kinase-3 beta (Homo sapiens) (P49841 whole entry, looked up): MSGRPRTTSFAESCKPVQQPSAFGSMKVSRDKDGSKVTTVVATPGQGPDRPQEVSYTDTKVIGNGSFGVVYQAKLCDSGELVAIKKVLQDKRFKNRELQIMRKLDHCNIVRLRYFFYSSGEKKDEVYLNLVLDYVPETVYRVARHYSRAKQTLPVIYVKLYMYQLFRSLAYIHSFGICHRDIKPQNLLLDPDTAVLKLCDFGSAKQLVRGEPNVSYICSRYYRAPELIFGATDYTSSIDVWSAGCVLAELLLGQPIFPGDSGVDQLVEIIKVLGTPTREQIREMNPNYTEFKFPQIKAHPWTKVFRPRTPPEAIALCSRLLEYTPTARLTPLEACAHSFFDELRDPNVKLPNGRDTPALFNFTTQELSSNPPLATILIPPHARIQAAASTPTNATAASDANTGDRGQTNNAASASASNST
# [19] = target: Serine/threonine-protein kinase N2 (Homo sapiens) (UniProt Q16513); test: Inhibition of PRK2 (unknown origin) at 1 micromol/L relative to control; conditions: dose 1.0 µmol/L; in short: as §1
compound,measurement,setting,value
Cl.Cn1cc(C2=C(c3cn(C4CCN(Cc5ccccn5)CC4)c4ccccc34)C(=O)NC2=O)c2ccccc21 [ENZASTAURIN HYDROCHLORIDE],% control activity,[1],2%
same,% control activity,[2],96%
same,Activity,U-87 MG [3],Active
same,Activity,DU-145,inactive
same,Activity,HCT-116 [4],50%
same,Activity,HCT-116 [5],Active
same,Activity,HCT-116 [6],Active
same,inhibition,[7],Active
same,inhibition,U-87 MG [8],inactive
same,Activity,A498,inactive
same,concentration at 2 h,[9],2000 nM
same,Activity,HCT-116 [10],80%
same,% control activity,[11],88%
same,Activity,OVCAR-5,inactive
same,% control activity,Homo sapiens,52%
same,Activity,NCI-H322M,inactive
same,Activity,U-87 MG [12],Active
same,inhibition,HCT-116 [13],Active
same,% control activity,[14],9%
same,% control activity,[15],47%
same,% control activity,[16],114%
same,Activity,SK-OV-3,inactive
same,Activity,HCT-116 [17],Active
same,inhibition,[18],Active
same,% control activity,[19],88%
